Data: ChEMBL document CHEMBL4043304, “Synthesis and Evaluation of Hydrogen Peroxide Sensitive Prodrugs of Methotrexate and Aminopterin for the Treatment of Rheumatoid Arthritis” (J Med Chem, 2018)
In brackets after ≈: the same amount, converted by molar mass. Values belong to the compound of their own block, whether it stands above or below them. Activity calls are given as the source filed them. The calls are words filed in the database; no cut-off is given here.

Legend:
NCI-H460 [1] = assay: Cytotoxicity against human NCI-H460 cells assessed as decrease in cell viability after 48 hrs by MTS assay; assay type: functional, cell-based
Method in brief: (§1)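 MCF-7 (DMEM) or NCI-H460 (RPMI), 10% FBS, seeded at 10^4 or 7×10^3 cells/well respectively and attached for 24 h. Exposed to serial compound concentrations for 48 h, then MTS read at 490 nm. DMSO ≤0.4% matched controls. Triplicate. IC50 by non-linear regression.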

Mus musculus [2] = assay: Antiarthritic activity in collagen-induced DBA/1J mouse arthritis model assessed as reduction of macroscopic score at 7 mg/kg, ip administered daily for 2 weeks starting on day 27 post first immunization measured thrice per week during compound dosing relative to control; assay type: functional, organism-based
Method in brief: (§2)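 Male DBA/1J mice (8–9 wk, n = 8/group). Arthritis induced by intradermal tail-base immunization with 100 µg chicken type-II collagen in CFA on day −1, with a 50 µg boost on day 21. Daily i.p. dosing in 2% DMSO/PBS for 14 days from day 27. Blinded scoring three times weekly, 0–15 per limb (max 60). Vehicle group as control. Mann-Whitney test.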

Mus musculus [3] = assay: Antiarthritic activity in collagen-induced DBA/1J mouse arthritis model assessed as decrease in incidence of arthritis at 7 mg/kg, ip administered daily for 2 weeks starting on day 27 post first immunization measured thrice per week during compound dosing relative to control; assay type: functional, organism-based; method in brief: as §2
MCF7 [4] = assay: Cytotoxicity against human MCF7 cells assessed as decrease in cell viability after 48 hrs by MTS assay; assay type: functional, cell-based; method in brief: as §1
[5] = Kinetic solubility of the compound in DMSO/PBS mixture after 20 hrs by RP-UPLC-UV method; assay type: physicochemical
Method in brief: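 100 µM compound in 1% DMSO/PBS pH 7.4, shaken 20 h at 37 °C. Centrifuged to remove insoluble material; supernatant quantified by RP-UPLC-UV at 306 nm. Triplicate.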

Mus musculus [6] = assay: Toxicity in collagen-induced DBA/1J mouse arthritis model assessed as decrease in body weight at 7 mg/kg, ip administered daily for 2 weeks starting on day 27 post first immunization measured thrice per week during compound dosing; assay type: organism-based; conditions: in vivo, 336 h
Method in brief: (§3)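 CIA in male DBA/1J mice (8–9 wk, n = 8/group) from chicken type-II collagen/CFA immunization (day −1, boost day 21). Daily i.p. dosing in 2% DMSO/PBS for 14 days starting day 27. Body weight recorded three times weekly as a general-health indicator, compared with vehicle. Data are mean ± SEM.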

[7] = Prodrug activation in DMSO/PBS mixture assessed as formation of Dimethyl (4-(((2,4-Diaminopteridin-6-yl)methyl)(methyl)amino)-benzoyl)-L-glutamate at 50 uM after <3 hrs in presence of 0.5 mM H2O2 by RP-UPLC-MS method
Method in brief: (§4)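 50 µM prodrug in 30% DMSO/PBS pH 7.4 at 37 °C with diclofenac internal standard. Started with H2O2 at 0.5 mM final. Sampled 5 min to 4 h (some compounds to 48 h). RP-UPLC-UV at 306 nm. No-H2O2 control run in parallel. Triplicate.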

MCF7 [8] = assay: Cytotoxicity against human MCF7 cells assessed as decrease in cell viability preincubated with H2O2 for 24 hrs followed by cell addition measured after 48 hrs by MTS assay; assay type: functional, cell-based
Method in brief: (§5)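 Compound pre-activated at 125 µM with 1.25 mM H2O2 in DMSO:PBS 1:1, 24 h at 21 °C. Then added to MCF-7 or NCI-H460 cells (24 h attached) for 48 h. Final H2O2 <10 µM. MTS read at 490 nm. Triplicate. IC50 by non-linear regression.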

NCI-H460 [9] = assay: Cytotoxicity against human NCI-H460 cells assessed as decrease in cell viability preincubated with H2O2 for 24 hrs followed by cell addition measured after 48 hrs by MTS assay; assay type: functional, cell-based; method in brief: as §5
[10] = Half life in SGF by RP-UPLC-UV method; assay type: physicochemical
Method in brief: (§6)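 SGF or SIF (SIF adjusted to pH 7.5) dosed from a 10 mM DMSO stock. Incubated at 37 °C and sampled at 0, 1, 2, 4 and 24 h. Run in triplicate.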

Mus musculus [11] = assay: Antiarthritic activity in collagen-induced DBA/1J mouse arthritis model assessed as decrease in incidence of arthritis at 9.7 mg/kg, ip administered daily for 2 weeks starting on day 27 post first immunization measured thrice per week during compound dosing relative to control; assay type: functional, organism-based; method in brief: as §2
[12] = Intrinsic clearance in human liver microsomes at 10 uM after 5 to 60 mins by RP-UPLC-UV method; assay type: ADME, microsome; conditions: read-out: CLH
Method in brief: (§7)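 Pooled male liver microsomes (human, or CD-1 mouse) in PBS at 37 °C with 10 µM compound. Reaction started with NADPH. Aliquots taken 0–60 min (mouse also 120 and 240 min) and quenched with cold MeCN/diclofenac. Read by RP-UPLC-UV, ln[C] vs time, first order. No-NADPH control run; verapamil (human) or diphenhydramine (mouse) as reference.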

[13] = Chemical stability in PBS/DMSO mixture at pH 7.4 after 24 hrs by RP-UPLC-UV method; assay type: physicochemical; conditions: read-out: Stability
[14] = Metabolic stability in human plasma at 20 uM after 24 hrs by RP-UPLC-UV method; assay type: ADME, cell-free; conditions: read-out: Stability
Method in brief: (§8)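 Reconstituted lyophilized human or mouse plasma mixed about 1:1 with PBS and pre-warmed to 37 °C. Compound added to 20 µM final. […] Procaine (human) and diltiazem (mouse) as controls.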

[15] = Prodrug activation in DMSO/PBS mixture assessed as formation of methotrexate at 100 uM after 24 hrs in presence of 0.25 to 10 mM H2O2 by RP-UPLC-MS method
Method in brief: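 Prodrug from 1 mM DMSO stock in PBS pH 7.4 with diclofenac internal standard. Started with H2O2 solutions of 10, 5, 1, 0.5 or 0.25 mM (stock concentrations). Incubated at 37 °C and sampled 5 min to 24 h (48 h for some). RP-UPLC-UV at 306 nm. PBS-only control run. Triplicate.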

[16] = Half life in human plasma at 20 uM by RP-UPLC-UV method; assay type: ADME, cell-free; method in brief: as §8
Mus musculus [17] = assay: Antiarthritic activity in collagen-induced DBA/1J mouse arthritis model assessed as reduction of macroscopic score at 9.7 mg/kg, ip administered daily for 2 weeks starting on day 27 post first immunization measured thrice per week during compound dosing relative to control; assay type: functional, organism-based; method in brief: as §2
[18] = Intrinsic clearance in CD1 mouse liver microsomes at 10 uM after 5 to 240 mins by RP-UPLC-UV method; assay type: ADME, microsome; conditions: read-out: CLH; method in brief: as §7
[19] = Half life in SIF by RP-UPLC-UV method; assay type: physicochemical; method in brief: as §6
[20] = Half life in PBS/DMSO mixture at pH 7.4 by RP-UPLC-UV method; assay type: physicochemical
[21] = Prodrug activation in DMSO/PBS mixture assessed as formation of methotrexate at 50 uM after <3 hrs in presence of 0.5 mM H2O2 by RP-UPLC-MS method; method in brief: as §4
[22] = Metabolic stability in mouse plasma at 20 uM after 8 hrs by RP-UPLC-UV method; assay type: ADME, cell-free; conditions: read-out: Stability; method in brief: as §8
Mus musculus [23] = assay: Toxicity in collagen-induced DBA/1J mouse arthritis model assessed as decrease in body weight at 9.7 mg/kg, ip administered daily for 2 weeks starting on day 27 post first immunization measured thrice per week during compound dosing; assay type: organism-based; conditions: in vivo, 336 h; method in brief: as §3
[24] = Half life in mouse plasma at 20 uM by RP-UPLC-UV method; assay type: ADME, cell-free; method in brief: as §8

solubility kinetic at 20 h ([5]; read-out: Kinetic_solubility): 2140 µM (≈ 971 µg/mL)
SMILES: CN(Cc1cnc2nc(N)nc(N)c2n1)c1ccc(C(=O)N[C@@H](CCC(=O)O)C(=O)O)cc1 [METHOTREXATE]
Activity (NCI-H460 [1]): Active | Activity (Mus musculus [2]): Active | Activity (Mus musculus [3]): Active | Activity (MCF7 [4]): Active | Activity (Mus musculus [6]): Toxic

solubility kinetic at 20 h ([5]; read-out: Kinetic_solubility): 3 µM (≈ 1.98 µg/mL)
SMILES: COC(=O)CC[C@H](NC(=O)c1ccc(N(C)Cc2cnc3nc(N)nc(NC(=O)OCc4ccc(B(O)O)cc4)c3n2)cc1)C(=O)OC
Drug metabolism [7]: > 95%

half-life [10]: 8 h | microsomal CLint at 10 µM [12]: 2.2 µL/min/mg | remaining at 24 h [13]: > 90% | remaining at 24 h, 20 µM [14]: 70% | half-life at 20 µM [16]: 70 h | microsomal CLint at 10 µM [18]: 6.4 µL/min/mg | half-life [19]: 239 h | half-life [20]: 238 h | solubility kinetic at 20 h ([5]; read-out: Kinetic_solubility): 87 µM (≈ 55 µg/mL) | remaining at 8 h, 20 µM [22]: 62% | half-life at 20 µM [24]: 17 h
SMILES: CN(Cc1cnc2nc(N)nc(NC(=O)OCc3ccc(B(O)O)cc3)c2n1)c1ccc(C(=O)N[C@@H](CCC(=O)O)C(=O)O)cc1
Activity (MCF7 [8]): Active | Activity (NCI-H460 [9]): Active | Activity (Mus musculus [11]): Active | Activity (NCI-H460 [1]): inactive | Drug metabolism [15]: Metabolite detected | Activity (Mus musculus [17]): Active | Activity (MCF7 [4]): inactive | Drug metabolism [21]: Metabolite detected | Activity (Mus musculus [23]): Non-Toxic

solubility kinetic at 20 h [5]: 4.6 µM (≈ 3.12 µg/mL)
SMILES: COC(=O)CC[C@H](NC(=O)c1ccc(N(C)Cc2cnc3nc(N)nc(NC(=O)OCc4ccc(B(O)O)c(F)c4)c3n2)cc1)C(=O)OC
Drug metabolism [7]: > 95%
